Assay results of several laboratories.
Target: Serine/threonine-protein kinase 3 (STK3, Homo sapiens, UniProt Q13188)
Residues used in one study (Q13188 1-491): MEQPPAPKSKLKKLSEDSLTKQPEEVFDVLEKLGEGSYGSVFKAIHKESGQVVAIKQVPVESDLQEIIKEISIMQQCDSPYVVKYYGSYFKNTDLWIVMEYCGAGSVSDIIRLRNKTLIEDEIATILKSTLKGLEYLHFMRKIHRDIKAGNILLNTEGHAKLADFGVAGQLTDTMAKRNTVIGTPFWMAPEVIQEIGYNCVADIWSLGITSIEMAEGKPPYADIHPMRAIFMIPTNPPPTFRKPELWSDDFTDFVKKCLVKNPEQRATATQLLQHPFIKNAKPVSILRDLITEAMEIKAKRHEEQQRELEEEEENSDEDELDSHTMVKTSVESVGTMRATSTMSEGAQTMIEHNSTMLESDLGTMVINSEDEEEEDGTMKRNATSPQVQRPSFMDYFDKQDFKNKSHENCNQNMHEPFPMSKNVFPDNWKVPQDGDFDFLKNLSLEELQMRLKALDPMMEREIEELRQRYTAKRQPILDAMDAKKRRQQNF

`CCCCC(=O)Nc1ccc(-c2ccc3ncn(CCC)c(=O)c3c2)cn1` gave a remaining binding of 73% (binding; competition with immobilised ligand; 0.5 µM).
For `COc1ccc2oc(-c3ccc4nc(N)oc4c3)c/c(=N\c3ccccc3NC(=O)CCN)c2c1`, the remaining binding was 79% (binding; 1 µM).
The inhibition of `CO[C@@H]1[C@H](N(C)C(=O)c2ccccc2)C[C@H]2O[C@]1(C)n1c3ccccc3c3c4c(c5c6ccccc6n2c5c31)C(=O)NC4` is reported as 100% (enzyme activity; inhibitor; 1 µM).
The inhibition of `Cc1cc(O)c(-c2ccc([C@@H](C)CN(C)C)cc2)c2c1[nH]c(=O)c1sccc12` is reported as 9.39% (enzyme activity; inhibitor; 0.1 µM).
The remaining binding of `CN1CCN(C(=O)c2ccc(NC(=O)Nc3ccc(N(C)c4ccnc(Nc5ccc(CS(C)(=O)=O)cc5)n4)cc3)cc2)CC1` is reported as 16% (binding; 1 µM).
With `C#Cc1cc(-c2cc(Nc3nc(N[C@@H](C)c4ccc(F)cn4)ncc3Cl)n[nH]2)ccc1C=O` the inhibition was 29.9% (enzyme activity; inhibitor; 0.2 µM).
The remaining binding of `Cc1ccc(NC(=O)c2ccnc(C(F)(F)F)c2)cc1-c1cc(OCCO)nc(N2CCOCC2)c1` is reported as 79% (binding; 1 µM).
With `CC#CC(=O)N1CCC[C@H]1c1nc(-c2ccc(C(=O)Nc3ccccn3)cc2)c2c(N)nccn12` the inhibition was 19% (enzyme activity; inhibitor; 1 µM).
The activity vs control of `CC(C)S(=O)(=O)c1ccc2nccc(Nc3ccc4sc(C5CCCC5)nc4c3)c2c1` is reported as 103% (enzyme activity; inhibitor; 1 µM).
